{"source": "ChEMBL document CHEMBL4706684", "about": "“Discovering High Potent Hsp90 Inhibitors as Antinasopharyngeal Carcinoma Agents through Fragment Assembling Approach” (J Med Chem, 2021)", "key": {"[1]": {"molecular_target": "T1, Heat shock protein HSP 90-alpha (Homo sapiens, UniProt P07900)", "test": "Potency index, ratio of IC50 for 17-AAG to IC50 for inhibition of HSP90-alpha (unknown origin) expressed in Escherichia coli BL21 assessed as reduction in ATPase activity in presence of PEP, NADH and ATP by pyruvate kinase/lactic dehydrogenase based coupled enzyme assay", "outline": "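The reaction was started with 2 μM Hsp90 at 37 °C and followed as the decrease in absorbance at 340 nm. Compounds were added to the reaction mixture, with 17-AAG as reference.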"}, "[2]": {"molecular_target": "T1, Heat shock protein HSP 90-alpha", "test": "Inhibition of HSP90-alpha in human CNE-2 cells assessed as reduction in PKB protein levels at 20 to 500 nM incubated for 24 hrs by immunoblot analysis", "assay_type": "cell-based", "settings": "dose 20-500 nM", "outline": "(§1)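 CNE2 cells (RPMI 1640, 10% FBS, 37 °C, 5% CO₂) were incubated with inhibitor for 24 h, then lysed in RIPA buffer on ice for 30 min. Lysates were run on 8–12% SDS-PAGE and transferred to PVDF. Membranes were blocked with 5% milk and probed with primary antibodies overnight, then HRP secondaries. Detection was by chemiluminescence with actin as loading control.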"}, "CNE-2 [3]": {"tested_on": "CNE-2", "test": "Induction of apoptosis in human CNE-2 cells assessed as Bcl-XL degradation at 20 to 500 nM incubated for 24 hrs by immunoblot analysis", "assay_type": "functional, cell-based", "settings": "dose 20-500 nM", "outline": "as §1"}, "CNE-2 [4]": {"tested_on": "CNE-2", "test": "Induction of apoptosis in human CNE-2 cells assessed as reduction in HER2 protein level at 500 nM incubated for 24 hrs by immunoblot analysis", "assay_type": "functional, cell-based", "outline": "as §1"}, "CNE-2 [5]": {"tested_on": "CNE-2", "test": "Induction of apoptosis in human CNE-2 cells assessed as Bcl-XL degradation at 70 nM incubated for 24 hrs in presence of HSP90-beta siRNA by immunoblot analysis", "assay_type": "functional, cell-based"}, "[6]": {"molecular_target": "T1, Heat shock protein HSP 90-alpha", "test": "Inhibition of HSP90-alpha in human CNE-2 cells assessed as reduction in PKB protein levels at 70 nM incubated for 24 hrs in presence of HSP90-beta siRNA by immunoblot analysis", "assay_type": "cell-based"}, "CNE-2 [7]": {"tested_on": "CNE-2", "test": "Antitumor activity against human CNE-2 cells xenografted in nu/nu mouse assessed as induction of tumor size shrinkage at 1 mg/kg, ip for 32 days", "assay_type": "functional, organism-based", "settings": "time 32.0 day"}, "CNE-2 [8]": {"tested_on": "CNE-2", "test": "Antitumor activity against human CNE-2 cells xenografted in nu/nu mouse assessed as induction of tumor size shrinkage at 1 mg/kg, po for 32 days", "assay_type": "functional, organism-based", "settings": "time 32.0 day"}, "CNE-2 [9]": {"tested_on": "CNE-2", "test": "Antitumor activity against human CNE-2 cells xenografted in nu/nu mouse assessed as inhibition of tumor growth at 1 mg/kg, po for 32 days", "assay_type": "functional, organism-based", "settings": "time 32.0 day"}, "[10]": {"test": "Oral bioavailability in Kunming mouse at 2 mg/kg measured up to 6 hrs by HPLC analysis", "assay_type": "ADME, organism-based", "settings": "in vivo", "outline": "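Male Kunming mice, 9–11 weeks old, about 23 g, four per group, were given a single 2 mg/kg dose intravenously or orally. Blood was sampled at 0, 10, 15, 30 min and 1, 2, 4, 6 h. For each sample, 40 μL plasma was deproteinized with 200 μL acetonitrile and centrifuged 10 min at 12 000 rpm before analysis.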"}, "[11]": {"molecular_target": "T1, Heat shock protein HSP 90-alpha", "test": "Inhibition of HSP90-alpha (unknown origin) expressed in Escherichia coli BL21 assessed as reduction in ATPase activity in presence of PEP, NADH and ATP by pyruvate kinase/lactic dehydrogenase based coupled enzyme assay"}, "CNE-2 [12]": {"tested_on": "CNE-2", "test": "Induction of apoptosis in human CNE-2 cells assessed as early apoptosis cells level at 20 nM incubated for 12 hrs by Annexin-V/FITC staining based FACS analysis (reference value: 1.45%)", "assay_type": "cell-based", "settings": "cne-2, 12 h, 0.02 µM"}, "CNE-2 [13]": {"tested_on": "CNE-2", "test": "Induction of apoptosis in human CNE-2 cells assessed as late apoptosis cells level at 20 nM incubated for 12 hrs by Annexin-V/FITC staining based FACS analysis (reference value: 1.45%)", "assay_type": "cell-based", "settings": "cne-2, 12 h, 0.02 µM"}, "CNE-2 [14]": {"tested_on": "CNE-2", "test": "Induction of apoptosis in human CNE-2 cells assessed as viable cells level at 50 nM incubated for 12 hrs by Annexin-V/FITC staining based FACS analysis (reference value: 96.7%)", "assay_type": "cell-based", "settings": "read-out: Activity", "outline": "(§2)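 CNE2 cells (RPMI 1640 with 10% FBS) were seeded at 5 × 10⁴ cells per well. After 24 h they were treated with compound in 0.05% DMSO for 12 h. Cells were then washed twice with PBS, pelleted, and stained in binding buffer with Annexin V-FITC and PI for flow cytometry.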"}, "CNE-2 [15]": {"tested_on": "CNE-2", "test": "Induction of apoptosis in human CNE-2 cells assessed as early apoptosis cells level at 50 nM incubated for 12 hrs by Annexin-V/FITC staining based FACS analysis (reference value: 1.45%)", "assay_type": "cell-based", "settings": "cne-2, 12 h, 0.05 µM"}, "CNE-2 [16]": {"tested_on": "CNE-2", "test": "Induction of apoptosis in human CNE-2 cells assessed as viable cells level at 100 nM incubated for 12 hrs by Annexin-V/FITC staining based FACS analysis (reference value: 96.7%)", "assay_type": "cell-based", "settings": "read-out: Activity", "outline": "as §2"}, "CNE-2 [17]": {"tested_on": "CNE-2", "test": "Induction of apoptosis in human CNE-2 cells assessed as necrosis cells level at 100 nM incubated for 12 hrs by Annexin-V/FITC staining based FACS analysis (reference value: 1.45%)", "assay_type": "cell-based", "settings": "cne-2, 12 h, 0.1 µM"}, "CNE-2 [18]": {"tested_on": "CNE-2", "test": "Induction of apoptosis in human CNE-2 cells assessed as early apoptosis cells level at 200 nM incubated for 12 hrs by Annexin-V/FITC staining based FACS analysis (reference value: 1.45%)", "assay_type": "cell-based", "settings": "cne-2, 12 h, 0.2 µM"}, "CNE-2 [19]": {"tested_on": "CNE-2", "test": "Induction of apoptosis in human CNE-2 cells assessed as late apoptosis cells level at 200 nM incubated for 12 hrs by Annexin-V/FITC staining based FACS analysis (reference value: 1.45%)", "assay_type": "cell-based", "settings": "cne-2, 12 h, 0.2 µM"}, "CNE-2 [20]": {"tested_on": "CNE-2", "test": "Induction of apoptosis in human CNE-2 cells assessed as early apoptosis cells level at 500 nM incubated for 12 hrs by Annexin-V/FITC staining based FACS analysis (reference value: 1.45%)", "assay_type": "cell-based", "settings": "cne-2, 12 h, 0.5 µM"}, "CNE-2 [21]": {"tested_on": "CNE-2", "test": "Induction of apoptosis in human CNE-2 cells assessed as late apoptosis cells level at 500 nM incubated for 12 hrs by Annexin-V/FITC staining based FACS analysis (reference value: 1.45%)", "assay_type": "cell-based", "settings": "cne-2, 12 h, 0.5 µM"}, "CNE-2 [22]": {"tested_on": "CNE-2", "test": "Induction of apoptosis in human CNE-2 cells assessed as viable cells level at 70 nM incubated for 12 hrs by Annexin-V/FITC staining based FACS analysis (reference value: 93.2%)", "assay_type": "cell-based", "settings": "read-out: Activity", "outline": "as §2"}, "CNE-2 [23]": {"tested_on": "CNE-2", "test": "Induction of apoptosis in human CNE-2 cells assessed as late apoptosis cells level at 70 nM incubated for 12 hrs by Annexin-V/FITC staining based FACS analysis (reference value: 2.18%)", "assay_type": "cell-based", "settings": "cne-2, 12 h, 0.07 µM"}, "CNE-2 [24]": {"tested_on": "CNE-2", "test": "Induction of apoptosis in human CNE-2 cells assessed as necrosis cells level at 70 nM incubated for 12 hrs by Annexin-V/FITC staining based FACS analysis (reference value: 1.49%)", "assay_type": "cell-based", "settings": "cne-2, 12 h, 0.07 µM"}, "CNE-2 [25]": {"tested_on": "CNE-2", "test": "Induction of apoptosis in human CNE-2 cells overexpressing HSP90 assessed as viable cells level at 70 nM incubated for 12 hrs by Annexin-V/FITC staining based FACS analysis (reference value: 93.2%)", "assay_type": "cell-based", "settings": "read-out: Activity"}, "CNE-2 [26]": {"tested_on": "CNE-2", "test": "Induction of apoptosis in human CNE-2 cells overexpressing HSP90 assessed as early apoptosis cells level at 70 nM incubated for 12 hrs by Annexin-V/FITC staining based FACS analysis (reference value: 3.1%)", "assay_type": "cell-based", "settings": "cne-2, 12 h, 0.07 µM"}}, "note": "Activity calls are given as the source filed them. The rule behind the calls is not given here.", "data": [{"molecule": "CC(C)(C)c1ccc(Cn2cc(-c3cc(O)c(O)c(O)c3)nn2)cc1", "values": [{"measurement": "Ratio IC50", "setting": "[1]", "value": 5}, {"measurement": "inhibition", "setting": "[2]", "value": "Active"}, {"measurement": "Activity", "setting": "CNE-2 [3]", "value": "Active"}, {"measurement": "Activity", "setting": "CNE-2 [4]", "value": "Active"}, {"measurement": "Activity", "setting": "CNE-2 [5]", "value": "inactive"}, {"measurement": "inhibition", "setting": "[6]", "value": "inactive"}, {"measurement": "Activity", "setting": "CNE-2 [7]", "value": "Active"}, {"measurement": "Activity", "setting": "CNE-2 [8]", "value": "Active"}, {"measurement": "TGI", "setting": "CNE-2 [9]", "value": "Active"}, {"measurement": "bioavailability", "setting": "[10]", "value": 12, "unit": "%"}, {"measurement": "IC50", "setting": "[11]", "value": 160, "unit": "nM"}, {"measurement": "Activity", "setting": "CNE-2 [12]", "value": 4.08, "unit": "%"}, {"measurement": "Activity", "setting": "CNE-2 [13]", "value": 2.19, "unit": "%"}, {"measurement": "viability at 0.05 µM", "setting": "CNE-2 [14]", "value": 77.2, "unit": "%"}, {"measurement": "Activity", "setting": "CNE-2 [15]", "value": 7.17, "unit": "%"}, {"measurement": "viability at 0.1 µM", "setting": "CNE-2 [16]", "value": 78.6, "unit": "%"}, {"measurement": "Activity", "setting": "CNE-2 [17]", "value": 0.57, "unit": "%"}, {"measurement": "Activity", "setting": "CNE-2 [18]", "value": 13, "unit": "%"}, {"measurement": "Activity", "setting": "CNE-2 [19]", "value": 11.6, "unit": "%"}, {"measurement": "Activity", "setting": "CNE-2 [20]", "value": 33.6, "unit": "%"}, {"measurement": "Activity", "setting": "CNE-2 [21]", "value": 33.4, "unit": "%"}, {"measurement": "viability at 0.07 µM", "setting": "CNE-2 [22]", "value": 75, "unit": "%"}, {"measurement": "Activity", "setting": "CNE-2 [23]", "value": 9.56, "unit": "%"}, {"measurement": "Activity", "setting": "CNE-2 [24]", "value": 1.2, "unit": "%"}, {"measurement": "viability at 0.07 µM", "setting": "CNE-2 [25]", "value": 94, "unit": "%"}, {"measurement": "Activity", "setting": "CNE-2 [26]", "value": 3.96, "unit": "%"}]}]}
